Series [1] in a line: Biodistribution by pretargeting system in Nude mice bearing PC‐3 tumor cells. Set-up: species or system Nude mice (Balb/c). The note with it: mouse, in vivo, iv, 50 ul of the mixture.
Another series deals with PC‐3 tumor xenografts. As to the kind of experiment: Scintigraphic imaging of tumor‐bearing mice. The following applies: tumor‐bearing Nude mice. Type of series: in vivo, Nude mice (Balb/c). An outline of the steps:
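PC-3 xenograft-bearing nude mice were pretargeted with the SA:B-MORF:biotinylated BBN analogue mixture (1:1:2) for 7 or 15 h, then given 99mTc-MAG3-cMORF intravenously. Anaesthetised mice, lying horizontally, were imaged on a gamma camera with a low-energy high-resolution collimator. Acquisition used a 20% energy window at 140 keV for 180 s. Tumour region-of-interest uptake was expressed as a percentage.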

Consider `CSCC[C@H](NC(=O)[C@H](CC(C)C)NC(=O)[C@H](Cc1c[nH]cn1)NC(=O)CNC(=O)[C@@H](NC(=O)[C@H](C)NC(=O)[C@H](Cc1c[nH]c2ccccc12)NC(=O)[C@H](CCC(N)=O)NC(=O)CCOCCOCCOCCOCCOCCOCCOCCOCCOCCOCCOCCOCCNC(=O)CCCC[C@@H]1SC[C@@H]2NC(=O)N[C@@H]21)C(C)C)C(N)=O` [B‐PEG‐BBN, Biotin‐dPEG‐Gln‐Trp‐Ala‐Val‐Gly‐His‐Leu‐Met‐NH2], for which, in series [1], the tissue to tissue ratio worked out at 2.45. Further, the entries for the “ROI (region of interest) in scintigraphic images” value with PC‐3 tumor xenografts (7 h) and with PC‐3 tumor xenografts (15 h) were 1.47% and 1.22%, respectively.

Source of the values: publication PMC3059864 (Clinics, 2011).
